The values below come from PubChem BioAssay.

Activity calls are given as the source filed them.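 Rule for the calls: active = potentiation averaged over duplicate wells exceeding buffer-only control mean by more than 3 SD; inactive = the rest.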

Potassium voltage-gated channel subfamily KQT member 1 (Homo sapiens), sequence (P51787 whole entry, looked up): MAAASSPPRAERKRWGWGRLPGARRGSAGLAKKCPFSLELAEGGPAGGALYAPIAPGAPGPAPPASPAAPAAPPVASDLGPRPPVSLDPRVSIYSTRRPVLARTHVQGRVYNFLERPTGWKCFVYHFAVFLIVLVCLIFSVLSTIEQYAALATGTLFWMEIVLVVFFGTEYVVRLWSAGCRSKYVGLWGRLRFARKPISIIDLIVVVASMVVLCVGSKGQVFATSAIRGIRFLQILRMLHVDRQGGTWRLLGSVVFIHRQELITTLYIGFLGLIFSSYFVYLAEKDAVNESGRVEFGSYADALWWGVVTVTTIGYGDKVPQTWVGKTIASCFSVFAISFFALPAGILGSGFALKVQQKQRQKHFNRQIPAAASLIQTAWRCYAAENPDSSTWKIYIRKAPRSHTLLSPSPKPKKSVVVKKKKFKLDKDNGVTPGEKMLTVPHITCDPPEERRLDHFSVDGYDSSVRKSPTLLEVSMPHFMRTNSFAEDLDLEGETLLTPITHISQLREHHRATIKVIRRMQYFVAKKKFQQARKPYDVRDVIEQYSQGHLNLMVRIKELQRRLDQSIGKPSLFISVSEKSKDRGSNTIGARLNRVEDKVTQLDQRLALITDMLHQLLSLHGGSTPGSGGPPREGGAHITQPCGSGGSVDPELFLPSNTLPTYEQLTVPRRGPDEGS

This assay addresses Potassium voltage-gated channel subfamily KQT member 1 (Homo sapiens) (UniProt P51787). In words: KCNQ1 potassium channel potentiators, confirmation, FluxOR thallium flux, CHO cells, duplicates (AID 493007).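 For outcome: cells depolarized by a potassium plus thallium sulfate stimulus after compound.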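 For potentiation: 0% = buffer-only wells and 100% = R-L3 activator control.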 The following applies: KCNQ1 cell line, FluxOR thallium flux fluorescence, at 10 µM; active compounds read high, % of reference activator effect, buffer zero. In a few lines: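 Assay system: CHO cells carrying KCNQ1 | Controls: Buffer and R-L3 controls | Schedule: FluxOR dye loading 90 min, compound exposure 20 min, room temperature | Read-out: Baseline-normalized fluorescence change, percent of buffer-to-R-L3 range | Replicates: Each compound tested in duplicate | Technique: Kinetic thallium influx fluorescence with FluxOR dye, 10 s baseline, 110 s post-stimulus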
For the compound `CCOC(=O)c1c(NC(=S)NCCc2ccccc2)sc2c1CC(C(C)C)OC2` (stereo not given), the potentiation was 32% (active).
On the same count and under the same terms, the value for `S=c1[nH]c(-c2ccccc2)cs1` was 184% (active).
Consider `CCc1ccc2[nH]c(C(=O)Nc3ccc(F)cc3Br)cc2c1`, for which the result was inactive.
`COc1ccc(/C=C2/SC(=S)N(NS(=O)(=O)c3ccccc3)C2=O)cc1`: the potentiation is 84.5% (active).
Still for that read-out and setting: for `CCN(c1ccccc1)S(=O)(=O)c1ccc(OC)c(OC)c1` the value was 150% (active).
Consider `C[C@@H](NC(=O)[C@@H]1Cc2ccccc2CN1)C(=O)NC1CCCC1`, for which the result was inactive.
For the compound `Cc1ccc(O)c(C(=O)CC(=O)c2cccc(F)c2)c1`, the potentiation is 24% (active).
Still for that read-out and setting: for `Cc1sc(-n2c(C)cc(/C=C3\SC(=S)NC3=O)c2C)c(C#N)c1C` the value was 36% (active); for `Cc1csc(N/N=C/c2ccc([N+](=O)[O-])cc2)n1`, 46% (active).
In the case of `CCc1nc2sc3c(=O)[nH]cnc3c2c2c1CSC(C)(C)C2`, the outcome was inactive.
On the same count and under the same terms, for `CC(C)C1=NN(C(=O)c2ccccc2)C(O)(C(C)(C)C)C1` (stereo not given) the value was “inactive”; for `C=C(C)CNC(=S)Nc1nc2c(cc1C(=O)OCC)CCCC2`, “inactive”; for `CCCSc1nnc(-c2cnn(-c3ccccc3)c2-n2cccc2)n1C`, “inactive”.
Turning to `Cc1cccc(C(=O)NC(=S)NNC(=O)COc2ccc(Cl)cc2)c1`, the potentiation was 52% (active).
Still for that read-out and setting: the value for `Cc1cccc(NC(=S)NNC(=O)c2csc3c2CCC(C)C3)c1` (stereo not given) was 86% (active).
In the case of `O=C(COC(=O)c1cc(S(=O)(=O)N2CCOCC2)ccc1O)NCCc1ccccc1`, the outcome was inactive.
On the same count and under the same terms, the value for `CC(=O)N[C@H]1[C@H](OC2CCCCC2)O[C@H](COC(C)=O)[C@@H](OC(C)=O)[C@@H]1OC(C)=O` was “inactive”.
In the case of `C=CCn1c(=S)[nH]c2scc(-c3cccs3)c2c1=O`, the potentiation was 274% (active).
For `Cc1ncc(CN2CCC(CO)(CCc3ccccc3)CC2)s1`, the result was inactive.
For the compound `COc1ccc(C(=O)NC(=S)N(Cc2ccccc2)Cc2ccccc2)cc1`, the potentiation is 168% (active).
The same measure, in the same setting: for `C=CCN(CC=C)C(=S)NC(=O)Cc1cccc2ccccc12` the value was 68.5% (active).
For `CC(C)Cc1ccc(C(C)C(=O)Nc2ccc(O)cc2)cc1` (stereo not given), the result was inactive.
Same read-out and setting: for `O=C1Nc2cc(C(=O)NCCCN3CCOCC3)ccc2S/C1=C/c1cccc(Cl)c1` the value was “inactive”.
Take `O=c1c2ccccc2sn1-c1ccccc1`: the potentiation is 59% (active).
On to `Cc1cc(C)nc(N(C#N)CC(=O)c2ccccc2)n1`, for which the outcome was inactive.
`COc1ccc2nc(N3C(=O)/C(=C/c4ccccc4)NC3=S)sc2c1`: the potentiation is 204% (active).
Take `O=c1c2c(-c3ccco3)csc2nc(SCc2cn3cccnc3n2)n1-c1ccccc1`: the result was inactive.
With `COc1cccc(N(C(=O)Cn2nnc(-c3ccc(C)o3)n2)C(C(=O)NC2CCCC2)c2ccncc2)c1` (stereo not given), the result was inactive.
Turning to `CCOC(=O)C(C)Oc1cccc2c(=O)n(CC(=O)NCc3ccc4c(c3)OCO4)ccc12` (stereo not given), the result was inactive.
On the same count and under the same terms, for `CCC(O)(CC)C(=O)NN(C(=O)CCl)c1ccccc1` the value was “inactive”; for `CCCC(=O)Nc1ccc(S(=O)(=O)N2CCC(c3nc4ccccc4[nH]3)CC2)cc1`, “inactive”.
Same read-out and setting: the value for `OC(C#CCCN1CCCCC1)(c1ccccc1)c1ccccc1` was “inactive”.
As for `O=C1C(C2=C(O)c3ccccc3C2=O)=Nc2ccccc21`, the potentiation is 61% (active).
For `Cc1ccc(-c2c(C)n([O-])c3c([n+]2=O)CCCC3)o1`, the result was inactive.
Same read-out and setting: the value for `O=C(c1cccnc1)N1N=C2CCCCCC2C1(O)C(F)(F)F` (stereo not given) was “inactive”.
Take `CCOC(=O)c1c(NC(=S)NC)sc2c1CC(C)(C)SC2`: the potentiation is 126% (active).
For `CC1=CC(=O)C(C(C)C)=CC1=NC(=O)c1ccc(C)cc1`, the result was inactive.
`CC1CN(C(=S)NC(=O)c2ccc(Cl)cc2)CC(C)O1` (stereo not given): the potentiation was 24% (active).
In the case of `CCN(CC)c1ccc(/C=N/Nc2nc3ccccc3[nH]2)c(O)c1`, the outcome was inactive.
Same read-out and setting: for `S=C(Nc1ccc(Br)cc1)N1CCn2cccc2C1c1cccnc1` (stereo not given) the value was “inactive”.
